Measurements as given in ChEMBL document CHEMBL1145979, “Synthetic analogues of the bacterial signal (quorum sensing) molecule N-(3-oxododecanoyl)-L-homoserine lactone as immune modulators” (J Med Chem, 2003).

Species on record: Mus musculus
Assay: Inhibition of murine splenocyte proliferation; call rule not given here
Format: functional
Procedure, shortened: (§1)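 Spleens from 8-week-old female BALB/c mice were made into single-cell suspensions and the red cells lysed (Tris/NH4Cl, pH 7.2). Cultured at 100 000 cells per well in complete T-cell medium with ConA 1 μg/mL and doubling-down dilutions of compound from 1 mM to 0.1 μM, 48 h at 37 °C, 5% CO2. Then 0.25 μCi [³H]-thymidine was added for 24 h and uptake counted; IC50 derived.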

SMILES	IC50 [µM]
CCCCCCCCC(=O)CC(=O)N[C@H]1CCOC1=O	8.9
CCCCCCCCCC(=O)CC(=O)N[C@@H](CCO)C(=O)OC	53
C=CCCCCCCCCC(=O)CC(=O)N[C@H]1CCOC1=O	7
CCCCCC(=O)CC(=O)N[C@H]1CCOC1=O	400
CCCCCCCC(=O)CC(=O)N[C@H]1CCOC1=O	21
CCCCCCCCCCCC(=O)CC(=O)N[C@H]1CCOC1=O	6.3
CCCCCCCCCC(=O)CC(=O)N[C@H]1CCOC1=O	4
CCCCCC(C)CCC(=O)CC(=O)N[C@H]1CCOC1=O (some centres undefined)	5
O=C(CCCCCCCCCCBr)CC(=O)N[C@H]1CCOC1=O	3
CCCCCCCCCC(O)CC(=O)N[C@H]1CCOC1=O (some centres undefined)	12.5
CCCCCCCCCCCC(O)CC(=O)N[C@H]1CCOC1=O (some centres undefined)	7
CCCCCCCCCCCC(=O)N[C@H]1CCOC1=O	52
COC(=O)CCCCCCCCCC(=O)CC(=O)N[C@H]1CCOC1=O	60
O=C(CCCCCCCCCBr)CC(=O)N[C@H]1CCOC1=O	6
CCCCCCCCCCC(=O)CC(=O)N[C@H]1CCOC1=O	4.3
CCCCCCCCCC(=O)N[C@H]1CCOC1=O	33
CCCCCCCCCC(=O)CC(=O)NC1CCSC1=O (centres undefined)	150
O=C(CCCCCCCCCO)CC(=O)N[C@H]1CCOC1=O	8
CCC/C=C/CCCCCCC(=O)CC(=O)N[C@H]1CCOC1=O	15
CCCCCC/C=C\CCCC(=O)CC(=O)N[C@H]1CCOC1=O	17
C=CCCCCCCCCCC(=O)CC(=O)N[C@H]1CCOC1=O	10
CCCCCCCCCCC(=O)N[C@H]1CCOC1=O	90

Species on record: Mus musculus
Assay: Inhibition of murine splenocyte proliferation; Not active
Format: functional
Procedure, shortened: as §1

SMILES	IC50
CCCCCCCCCC(=O)CC(N)=O	Not Active
O=C(O)CCCCCCCCCCC(=O)CC(=O)N[C@H]1CCOC1=O	Not Active
